Measurements collected from several papers.
Lines come from different studies, so protocols differ.
Effect on: microbial growth

For CNC(=O)[C@@H](C)[C@H]1C(=O)/C(=C(O)/C=C/C(C)=C/[C@@H](C)[C@H]2O[C@@]3(C)O[C@H](C=C[C@@]34CO4)[C@@H]2C)C(=O)N1[C@@H]1CC[C@H](O)[C@H](C)O1, the MIC was > 100 µM (Bacillus anthracis; 34F2).
With O=C1NN=C(N=Cc2ccc(O)cc2O)C1=NNn1c(-c2ccccc2)nc2ccccc2c1=O the MIC was 53.5 µM (Vibrio cholerae; broth dilution; 24 h).
CCCCCCCC(=O)NP(=O)(O)O has an MIC of > 200 µg/mL (Bacillus anthracis; STERNE34F2).
CC1=NN(CNC(=O)c2ccccn2)C(=O)C1=NNn1c(-c2ccccc2)nc2ccccc2c1=O has an MIC of 52 µM (Vibrio cholerae; broth dilution; 24 h).
CCCCCC/C=C\CCCCCCCCCC(=O)NP(=O)(O)O has an MIC of 100 µg/mL (Bacillus anthracis; STERNE34F2).
The MIC of CC1=CC(=O)[C@H]2O[C@]1(C)O[C@H]([C@H](C)/C=C(C)/C=C/C(O)=C1/C(=O)CNC1=O)[C@H]2C is reported as 6.25 µM (Bacillus anthracis; 34F2).
With CC1=NN(CNc2ccccc2[N+](=O)[O-])C(=O)C1=NNn1c(-c2ccccc2)nc2ccccc2c1=O the MIC was 50.4 µM (Vibrio cholerae; broth dilution; 24 h).
For O=C(CCCCCCCCCCOc1ccccc1)CP(=O)(O)O, the MIC was > 200 µg/mL (Bacillus anthracis; STERNE34F2).
CC1=CC[C@H]2O[C@]1(C)O[C@H]([C@H](C)/C=C(C)/C=C/C(O)=C1/C(=O)CNC1=O)[C@H]2C has an MIC of 3.13 µM (Bacillus anthracis; 34F2).
For CC(=O)NCN1N=C(C)C(=NNn2c(-c3ccccc3)nc3ccccc3c2=O)C1=O, the MIC was 59.9 µM (Vibrio cholerae; broth dilution; 24 h).
For CC(/C=C/C(O)=C1/C(=O)CNC1=O)=C\[C@@H](C)[C@H]1O[C@@]2(C)O[C@H](C(=O)[C@@H]3O[C@@]32C)[C@@H]1C, the MIC was 12.5 µM (Bacillus anthracis; 34F2).
CCCCCCCCCCCC(=O)C(F)(F)P(=O)(O)O gave an MIC of 200 µg/mL (Bacillus anthracis; STERNE34F2).
CN[C@@H]1[C@H](O)[C@H](NC)[C@H]2O[C@@]3(O)C(=O)C[C@@H](C)O[C@H]3O[C@@H]2[C@H]1O has an MIC of 25 µg/mL (Streptococcus pyogenes; broth dilution; ATCC700294).
